Test results reported in PMC6468299 (Nucleic Acids Research, 2019).
Marks after values point to notes of the source that are not given here.

How the values were obtained:
DNA polymerase γ (Pol-γ) = molecular target: T1, DNA polymerase γ (Pol-γ) (Homo sapiens, UniProt P54098); experiment: DNA polymerase inhibition assay, Pol-γ; type: biochemical; settings: 1 h, 3H-dTTP incorporation
T1 sequence (P54098 1-1239): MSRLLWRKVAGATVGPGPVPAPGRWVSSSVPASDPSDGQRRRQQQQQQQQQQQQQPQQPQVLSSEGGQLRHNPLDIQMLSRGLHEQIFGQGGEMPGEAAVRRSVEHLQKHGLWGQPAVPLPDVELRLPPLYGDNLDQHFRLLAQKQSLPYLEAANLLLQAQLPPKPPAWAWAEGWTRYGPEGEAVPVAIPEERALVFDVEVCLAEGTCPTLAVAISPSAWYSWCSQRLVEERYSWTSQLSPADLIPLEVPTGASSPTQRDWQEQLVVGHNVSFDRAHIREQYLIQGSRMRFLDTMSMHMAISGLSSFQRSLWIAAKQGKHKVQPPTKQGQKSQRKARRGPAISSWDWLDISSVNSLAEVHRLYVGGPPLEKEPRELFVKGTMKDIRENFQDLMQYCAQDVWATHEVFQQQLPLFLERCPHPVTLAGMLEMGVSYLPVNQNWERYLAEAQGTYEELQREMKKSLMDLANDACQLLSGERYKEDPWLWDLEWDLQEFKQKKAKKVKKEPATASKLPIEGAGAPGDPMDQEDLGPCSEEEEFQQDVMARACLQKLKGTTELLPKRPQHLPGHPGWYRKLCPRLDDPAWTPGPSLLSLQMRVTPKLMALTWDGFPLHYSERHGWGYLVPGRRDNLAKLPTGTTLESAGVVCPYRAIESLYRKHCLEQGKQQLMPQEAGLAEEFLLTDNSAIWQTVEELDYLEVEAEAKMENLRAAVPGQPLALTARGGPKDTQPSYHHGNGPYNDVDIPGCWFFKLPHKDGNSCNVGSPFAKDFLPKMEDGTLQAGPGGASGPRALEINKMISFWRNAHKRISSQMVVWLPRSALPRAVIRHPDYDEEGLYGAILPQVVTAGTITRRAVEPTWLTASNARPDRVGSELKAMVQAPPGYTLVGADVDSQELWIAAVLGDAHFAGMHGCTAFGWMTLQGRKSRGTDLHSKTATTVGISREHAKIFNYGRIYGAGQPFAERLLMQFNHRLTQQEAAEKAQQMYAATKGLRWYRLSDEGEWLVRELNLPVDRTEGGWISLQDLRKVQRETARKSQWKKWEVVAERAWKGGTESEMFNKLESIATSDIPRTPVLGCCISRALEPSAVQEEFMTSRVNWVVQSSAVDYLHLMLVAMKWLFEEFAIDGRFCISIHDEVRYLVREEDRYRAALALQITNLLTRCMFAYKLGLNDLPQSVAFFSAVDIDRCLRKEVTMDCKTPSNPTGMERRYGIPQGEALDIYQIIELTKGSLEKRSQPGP
How it was run: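 Reactions contained 25 μM each dATP/dCTP/dGTP, 25 nM TTP plus 1 μCi ³H-TTP, 160 nM template/primer, and serially diluted test nucleotide (0–200 μM). Incubation was 1 h at 37°C, stopped with TCA (10% final). DNA was precipitated 40 min at 4°C, washed and scintillation-counted; inhibition was taken from reduced radioactivity.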

[1] = molecular target: T2, human mitochondrial DNA polymerase γ (Pol-γ exo-mutant) (Homo sapiens, UniProt P54098, D198A/E200A); experiment: Pol-γ primer extension; type: biochemical
T2 sequence (P54098 26-1239 D198A/E200A limits assumed): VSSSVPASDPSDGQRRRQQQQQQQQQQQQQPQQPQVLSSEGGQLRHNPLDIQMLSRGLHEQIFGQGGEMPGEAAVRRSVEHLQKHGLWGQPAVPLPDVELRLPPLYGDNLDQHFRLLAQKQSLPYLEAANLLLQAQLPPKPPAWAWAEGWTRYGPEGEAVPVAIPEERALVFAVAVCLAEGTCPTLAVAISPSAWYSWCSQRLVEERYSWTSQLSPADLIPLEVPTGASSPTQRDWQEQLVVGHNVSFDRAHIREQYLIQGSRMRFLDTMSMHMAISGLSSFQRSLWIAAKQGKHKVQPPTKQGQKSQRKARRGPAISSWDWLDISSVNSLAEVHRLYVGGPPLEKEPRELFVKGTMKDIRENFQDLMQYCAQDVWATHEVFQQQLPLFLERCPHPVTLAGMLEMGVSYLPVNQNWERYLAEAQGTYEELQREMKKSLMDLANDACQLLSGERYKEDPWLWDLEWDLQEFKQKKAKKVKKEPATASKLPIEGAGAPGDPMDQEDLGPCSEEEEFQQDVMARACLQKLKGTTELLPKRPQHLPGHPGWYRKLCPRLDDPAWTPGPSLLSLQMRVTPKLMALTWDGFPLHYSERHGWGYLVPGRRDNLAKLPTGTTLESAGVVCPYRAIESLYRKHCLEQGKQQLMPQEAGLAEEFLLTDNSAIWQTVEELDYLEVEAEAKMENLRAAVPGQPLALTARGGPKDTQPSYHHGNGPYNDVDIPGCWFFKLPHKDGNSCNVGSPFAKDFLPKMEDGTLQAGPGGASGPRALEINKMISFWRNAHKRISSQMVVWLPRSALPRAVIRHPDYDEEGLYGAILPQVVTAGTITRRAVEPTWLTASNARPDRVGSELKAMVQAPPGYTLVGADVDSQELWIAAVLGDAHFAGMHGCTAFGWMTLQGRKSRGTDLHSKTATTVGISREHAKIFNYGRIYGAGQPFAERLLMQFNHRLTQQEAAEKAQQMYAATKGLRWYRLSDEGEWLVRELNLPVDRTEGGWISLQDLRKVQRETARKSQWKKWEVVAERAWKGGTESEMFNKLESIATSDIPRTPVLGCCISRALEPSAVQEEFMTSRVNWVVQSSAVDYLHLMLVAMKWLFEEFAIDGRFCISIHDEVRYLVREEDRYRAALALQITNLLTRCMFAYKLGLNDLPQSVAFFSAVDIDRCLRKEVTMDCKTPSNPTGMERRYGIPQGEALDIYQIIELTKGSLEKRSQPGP
How it was run: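 Exonuclease-deficient human Pol-γ (40 units) was used with 100 nM DNA template and 100 nM Atto-425-labelled 14-mer DNA primer. Substrate was 1 mM dNTP or 2′-F-NTP, or mixtures 100:1 to 1:100 (1:1 both 1 mM). Products were separated by fluorescence IEX-HPLC (ex 436/em 485 nm) at pH 11. Products under 1.0% peak area were called not detected.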

[2] = tested on: human mitochondrial Pol-γ; settings: absence of endogenous dNTPs; cited from earlier work

| IC50 (DNA polymerase γ (Pol-γ)) [µM] | IC90 (DNA polymerase γ (Pol-γ)) [µM] | % 2′-F product ([1]; F only) | % Native product ([1]; Native only (no 2′-F-NTP)) | % Native product ([1]; Native:F ratio 1:1) | % Native product ([1]; Native:F ratio 1:10) | % 2′-F product ([1]; Native:F ratio 1:100) | % Native product ([1]; Native:F ratio 1:100) | Structure (SMILES) | % 2′-F product ([1]; Native:F ratio 1:1) | % 2′-F product ([1]; Native:F ratio 1:10) | misincorporation frequency relative to the natural dTTP/dNTP [2] [%] |
| --- | --- | --- | --- | --- | --- | --- | --- | --- | --- | --- | --- |
| > 200 | > 200 | 94.2^a % | 95.9^a % | 96.3^a % | 97.1^a % | 17.6^b % | 79.8^b % | Nc1ncnc2c1ncn2[C@@H]1O[C@H](COP(=O)(O)OP(=O)(O)OP(=O)(O)O)[C@@H](O)[C@H]1F [2′-F-ATP] | ND (not detected (integration peak area <1.0%)) | ND (not detected (integration peak area <1.0%)) |  |
| > 200 | > 200 | 73.9^a % | 89.2^a % | 85.0^a % | 88.9^a % | 23.7^b % | 56.0^b % | Nc1nc2c(ncn2[C@@H]2O[C@H](COP(=O)(O)OP(=O)(O)OP(=O)(O)O)[C@@H](O)[C@H]2F)c(=O)[nH]1 [2′-F-GTP] | ND (not detected (integration peak area <1.0%)) | ND (not detected (integration peak area <1.0%)) | 16 |

Second part, the molecule before the results:

| Structure (SMILES) | IC50 (DNA polymerase γ (Pol-γ)) [µM] | IC90 (DNA polymerase γ (Pol-γ)) [µM] | % 2′-F product ([1]; F only) | % Native product ([1]; Native only (no 2′-F-NTP)) | % Native product ([1]; Native:F ratio 1:1) | % Native product ([1]; Native:F ratio 1:10) | % 2′-F product ([1]; Native:F ratio 1:100) | % Native product ([1]; Native:F ratio 1:100) | % 2′-F product ([1]; Native:F ratio 1:1) | % 2′-F product ([1]; Native:F ratio 1:10) | misincorporation frequency relative to the natural dTTP/dNTP [2] [%] |
| --- | --- | --- | --- | --- | --- | --- | --- | --- | --- | --- | --- |
| Nc1ccn([C@@H]2O[C@H](COP(=O)(O)OP(=O)(O)OP(=O)(O)O)[C@@H](O)[C@H]2F)c(=O)n1 [2′-F-CTP] | > 200 | > 200 | 94.0^a % | 97.3^a % | 96.2^a % | 90.6^b % | 30.9^b % | 64.5^b % | ND (not detected (integration peak area <1.0%)) | 4.4^b % |  |
| O=c1ccn([C@@H]2O[C@H](COP(=O)(O)OP(=O)(O)OP(=O)(O)O)[C@@H](O)[C@H]2F)c(=O)[nH]1 [2′-F-UTP] | > 200 | > 200 | 87.3^a % | 83.3^a % | 83.8^a % | 90.0^b % | 7.6^b % | 80.1^b % | ND (not detected (integration peak area <1.0%)) | 2.9^b % | 0.5 |
| O=c1[nH]c(=O)n([C@@H]2O[C@H](COP(=O)(O)OP(=O)(O)OP(=O)(O)O)[C@@H](O)[C@@H]2F)cc1I [FIAU-TP, fialuridine triphosphate, reference compound] | 1.04 | 13.4 | 94.4^a % | 98.3^a % | 91.7^b % |  | 82.7^b % |  | 4.5^b % | 44.0^b % | 125 |
